# A selection: hits, their analogues and other compounds. The true share with any hit is near 2.4%.
# PfM18AAP inh: PfM18AAP enzyme inhibition; recombinant PfM18AAP, H-Glu-NHMec fluorogenic cleavage; inhibition, % at 7.35 µM; 290,000 tested, 1.2% active;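 active = inhibition above the campaign mean inhibition over all tested compounds plus 3 SD, cut at about 28% in these data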
# APOBEC3A inh: blocks human APOBEC3A ssDNA deamination; P31941; recombinant A3A, FAM/TAMRA ssDNA deamination fluorescence; inhibition, % at 20 µM; 330,000 tested, 0.41% active;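 active = at least 40% inhibition at 20 µM here, with at most 30% in a related deaminase screen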
# PfGluPho inh: PfG6PD (Plasmodium falciparum) enzyme inhibition | AID 504690 | 350,000 tested, 0.78% active | PfGluPho enzyme, NADPH resazurin-diaphorase fluorescence | inhibition, % at 20 µM;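 active = inhibition reaching at least a set limit at 20 µM in the primary screen, cut at about 59% in these data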
# APOBEC3G inh: APOBEC3G (human) deaminase inhibition. Q9HC16. recombinant A3G, ssDNA deamination FAM/TAMRA fluorescence. inhibition, % at 20 µM. 330,000 tested, 0.28% active;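 active = inhibition of at least 40% at 20 µM, with no more than 30% in the related APOBEC3A deaminase screen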
# HKDC1 inh: blocks human hexokinase HKDC1 activity; recombinant HKDC1, G6PDH/diaphorase resazurin coupled fluorescence; inhibition, % at 20 µM; 340,000 tested, 0.16% active; AID 493160;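 active = inhibition above about 35% when tested at 20 µM, limit read from the data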
#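 Test system: recombinant HKDC1 (HK5) hexokinase enzyme, produced in-house / Doses: 20 µM test compound, 1% DMSO / Timing: 90 min, room temperature / Detection: G6PDH/diaphorase-coupled fluorescence, 1 mM NADP, 100 µM resazurin, 525/613 nm / Control set: DMSO wells with and without enzyme mix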
# UBC9 SUMO inh: blocks human SUMOylation mediated by UBC9. P63279. HTRF SUMOylation assay, SAE1/SAE2 + UBC9, in vitro. inhibition, % at 35 µM. 290,000 tested, 0.36% active; in the data active = inhibition above about 50%, passing the limit was not always enough
# A3A conf: APOBEC3A (human) deaminase inhibition, confirmed; shares compounds with APOBEC3A inh; AID 493151; inhibition, % at 20 µM; recombinant A3A, ssDNA deaminase UDG fluorescence assay; 1,400 tested, 63% active;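 active = inhibition reaching a set limit, 80% of the first screen's cutoff, at 20 µM in any replicate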
# UDG A3A counter: counter-screen for APOBEC3A inhibitors: UDG; 1,000 tested, under 10 active; UDG counterscreen, FAM/TAMRA uracil oligo fluorescence; shares compounds with APOBEC3A inh; inhibition, % at 20 µM; call rule not given here
# A3G conf: confirmation of human APOBEC3G DNA deaminase inhibitors | shares compounds with APOBEC3G inh | recombinant A3G ssDNA deaminase, UDG/FAM-TAMRA fluorescence | inhibition, % at 20 µM | 890 tested, 72% active | AID 493152;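 active = inhibition reaching a set limit in any replicate at 20 µM, the limit being 80% of the first screen's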
# HKDC1 act conf: confirmation of human HKDC1 activators | shares compounds with HKDC1 inh | recombinant HKDC1, G6PDH/diaphorase resazurin fluorescence; active compounds read low | inhibition, % at 20 µM | 740 tested, 14% active | AID 504708;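 active = inhibition at or below a set negative limit, negative inhibition meaning the enzyme was activated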
# PfG6PD confirm: confirmation of Plasmodium falciparum G6PD inhibitors. 2,400 tested, 34% active. recombinant PfGluPho, NADPH-diaphorase-resazurin fluorescence. inhibition, % at 20 µM. shares compounds with PfGluPho inh;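 active = inhibition of at least 50% at 20 µM in any single replicate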
# Hits are given with their value; – = inactive; · = not tested or not shown.
SMILES,PfM18AAP inh,APOBEC3A inh,PfGluPho inh,APOBEC3G inh,HKDC1 inh,UBC9 SUMO inh,A3A conf,UDG A3A counter,others
Cc1cc(C)cc(N=C2NC(=O)/C(=C/c3cccs3)S2)c1,–,42,–,–,–,–,–,·,
C=CCn1c(C)c(/C=C/c2cc[n+](C)cc2)c2ccccc21,–,42,–,–,–,–,59,–,
COc1cccc(-n2c(=S)sc3c(=O)n(-c4ccccc4OC)c(=S)[nH]c32)c1,–,–,–,–,–,–,·,·,
CCOC(=O)c1ccc2c(c1)[n+](CC)c(C)n2-c1ccccc1,–,75,–,–,–,–,85,–,
Cc1ccc2nc(C)c3c(c2c1)COC3,–,62,–,–,–,–,–,–,
Cc1ccc(C(=O)CCC(=O)Nc2cccnc2)cc1C,–,–,–,–,–,–,·,·,
CC1CCC(C(C)C)C(OCC(O)C[N+]2(C)CCCCC2)C1 (stereo unspecified),–,78,–,–,–,–,74,–,
CC(=O)C[C@H](O)CC(=O)[C@@H]1OC(=O)CCCCCCCCc2ccccc21,·,–,–,–,–,·,·,·,
COc1ccc(NC2=C(C(C)=O)C(c3ccc(OC)c(OC)c3)C(C(C)=O)C(C)(O)C2)cc1 (stereo unspecified),–,–,–,–,–,–,·,·,
O=C(O)c1ccccc1N/N=C/C1=C(N2CCOCC2)C(=C\c2ccccc2)/CC1,–,–,–,–,–,–,·,·,
O=C(/C=C\c1ccc(-c2ccccc2)o1)c1ccccc1,–,48,74,–,–,–,11,–,PfG6PD confirm=–
O=C(COc1ccccc1)Nc1ncn[nH]1,–,–,–,–,–,–,·,·,
CCOc1ccc(/C=N/NC(=O)c2ccc(Cn3cc([N+](=O)[O-])cn3)o2)cc1,–,–,–,–,–,–,·,·,
CC(=O)c1c(C)oc2ccc(NS(=O)(=O)c3ccc(O)c(C(=O)O)c3)cc12,–,–,–,–,–,–,·,·,
CC[n+]1cc(-c2ccccc2)nc(N2CCOCC2)n1,–,50.8,–,–,–,–,66.7,·,
O=C1CC(c2ccc(O)c(O)c2)Oc2c1ccc(O)c2O (stereo unspecified),·,–,–,41,–,73,·,·,A3G conf=55
C[N+]1(CCCCCCC(=O)/C=N/O)CCCCCC1,–,42,–,–,–,–,61,–,
Cc1onc(-c2c(Cl)cccc2Cl)c1C(=O)Nc1ccc(C(N)=O)cc1,–,–,–,–,–,–,·,·,
CC(C)(C)OC(=O)N1CC(O)CC1C(=O)OCC(=O)c1ccc(-c2ccccc2)cc1 (stereo unspecified),–,82.6,–,–,–,–,71.2,–,
COc1ccc(NS(=O)(=O)c2cccc(C(=O)NN=Cc3cc(Br)c(O)c(Br)c3)c2)cc1,·,–,–,–,–,·,·,·,
O=C(NC(=S)NCc1cccnc1)c1cccc2ccccc12,–,–,–,–,–,–,·,·,
Cc1ccc(C(C(=O)NC2CCCCC2)N(C(=O)Cc2c[nH]c3ccccc23)c2ccccc2C)o1 (stereo unspecified),–,45,–,–,–,–,–,–,
Cc1ccc(C)c(NC(=O)c2ccc3ccccc3n2)c1,–,–,–,–,–,–,·,·,
N#Cc1c(SCC(=O)Nc2nc3ccc(Br)cc3s2)sc2c(O)cc(=O)[nH]c12,–,43,–,–,–,–,39,–,HKDC1 act conf=–
CCOc1ccc(/C=c2\sc3nc(-c4ccco4)nn3c2=O)cc1OCC,–,74,–,–,–,–,31,–,
SMILES,PfM18AAP inh,APOBEC3A inh,PfGluPho inh,APOBEC3G inh,HKDC1 inh,UBC9 SUMO inh,A3A conf,UDG A3A counter,others
Cn1nnnc1SCC(=O)Nc1ccc(Br)cc1Cl,–,49.7,–,–,–,–,49.0,–,
COc1cccc(NC(=O)c2cc3c(=O)n4ccccc4nc3n(CC(C)C)c2=N)c1,–,–,–,–,–,–,·,·,
COCCn1c(C)cc(C(=O)COC(=O)c2cc3c(s2)CCC3)c1C,–,43.2,–,–,–,–,27.3,–,
O=C(N/N=C\C=C\c1ccc2c(c1)OCO2)c1cccnc1,–,45.1,–,–,–,–,–,–,
C[C@H](O)[C@H](O)[C@H]1CNc2nc(N)[nH]c(=O)c2N1,·,–,–,41,–,·,·,·,A3G conf=34
CCOC(=O)Nc1ccc2c(c1)C(=NO)c1ccccc1-2,·,·,–,·,–,·,·,·,
COc1ccc(NC2=Nc3cccc4cccc2c34)cc1,–,–,75,–,–,–,·,·,PfG6PD confirm=–
COC(=O)CCC(=O)OC1(C)C(=O)C2=COC(c3ccc(OC)cc3)=CC2=C(Br)C1=O (stereo unspecified),·,46,–,–,37,–,–,·,HKDC1 act conf=–
O=C(CCc1ccccc1)Nc1ncn[nH]1,–,93.6,–,–,–,–,–,–,
CSc1nsc(/C=C/Nc2ccc(Cl)cc2)c1C#N,–,–,–,–,–,–,·,·,
COc1cc(OC)cc(C(=O)N/N=C/c2ccc(OC)c(COc3ccc4ccccc4c3)c2)c1,–,–,–,–,–,–,·,·,
Cc1ccc(-c2c(C(=O)N/N=C/c3ccco3)nnn2-c2nonc2N)cc1,–,61,62,–,–,–,–,·,PfG6PD confirm=–
C#CCn1cc(/C=N/NC(=O)COc2cccc3cccnc23)c2ccccc21,–,65,–,–,–,–,47,–,
CCc1ccc(NC(=O)c2ccc(-n3cncn3)c([N+](=O)[O-])c2)cc1,·,41,–,–,–,·,–,·,
O=C(NCc1ccccc1)c1ccc2nnsc2c1,–,–,–,–,–,–,·,·,
O=C(c1cccc(S(=O)(=O)NCc2ccc3c(c2)OCO3)c1)N1CCCC1,·,89,–,–,–,·,–,–,
Cc1ccn(C)c(=N)c1,–,48,–,–,–,–,56,–,
Cc1cc(Br)ccc1NC(=O)CN(C)C(=O)Cn1c(=O)cnc2ccccc21,–,66,–,–,–,–,52,–,
COc1ccc(C(CC(=O)N2CCCCC2)c2c(OC)cc(OC)c3c(-c4ccccc4)cc(=O)oc23)cc1 (stereo unspecified),·,72,–,–,–,–,73,–,

# Bioassay records: PubChem BioAssay, several laboratories
